# Experimental data as given in ChEMBL document CHEMBL1667760, “Synthesis and biological evaluation of 3,5-diaryl isoxazoline/isoxazole linked 2,3-dihydroquinazolinone hybrids as anticancer agents” (2011).
# Calls of active or inactive are those of the source. The rule behind the calls is not given here.
# Columns and labels:
# A549 = test: Cytotoxicity against human A549 cells after 48 hrs by sulforhodamine B assay; format: functional; conditions: A549, 48 h
# Procedure, shortened: (§1)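 Cells were grown in RPMI 1640 with 10% FBS and 2 mM L-glutamine, plated at densities set by doubling time, and pre-incubated 24 h at 37 °C, 5% CO2. Drugs were tested at 0.1, 1, 10 and 100 µM in triplicate wells for 48 h continuous exposure. Cells were fixed with 10% TCA (final) and stained with 0.4% SRB. A540 was read against a 690 nm reference, and percent growth was calculated relative to control. Experiments were repeated three times.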
# HOP-62 = test: Cytotoxicity against human HOP62 cells after 48 hrs by sulforhodamine B assay; format: functional; conditions: HOP-62, 48 h
# Procedure, shortened: (§2)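 Run by the NCI 60-cell-line screen. A one-dose pre-test was done first, followed by the main test over a 5-log dose range (10^-4 to 10^-8 M). Results are reported as log molar GI50 (50% net growth inhibition), TGI (total growth inhibition) and LC50 (50% net cell death), with mean-graph midpoints across all lines.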
# HOP-92 = test: Cytotoxicity against human HOP92 cells after 48 hrs by sulforhodamine B assay; format: functional; conditions: HOP-92, 48 h; procedure, shortened: as §2
# NCI-H322M = test: Cytotoxicity against human NCI-H322M cells after 48 hrs by sulforhodamine B assay; format: functional; procedure, shortened: as §2
# NCI-H522 = test: Cytotoxicity against human NCI-H522 cells after 48 hrs by sulforhodamine B assay; format: functional; conditions: NCI-H522, 48 h; procedure, shortened: as §2
# HCT-116 = test: Cytotoxicity against human HCT116 cells after 48 hrs by sulforhodamine B assay; format: functional; conditions: HCT-116, 48 h; procedure, shortened: as §2
# PC-3 = test: Cytotoxicity against human PC3 cells after 48 hrs by sulforhodamine B assay; format: functional; conditions: PC-3, 48 h; procedure, shortened: as §1
# SF-268 = test: Cytotoxicity against human SF268 cells after 48 hrs by sulforhodamine B assay; format: functional; conditions: SF-268, 48 h; procedure, shortened: as §2
# SF-295 = test: Cytotoxicity against human SF295 cells after 48 hrs by sulforhodamine B assay; format: functional; conditions: SF-295, 48 h; procedure, shortened: as §2
# U-251 = test: Cytotoxicity against human U251 cells after 48 hrs by sulforhodamine B assay; format: functional; conditions: U-251, 48 h
# Procedure, shortened: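 NCI 60-cell-line panel screen of human tumor lines: a one-dose pre-test, then the main test over a 5-log range (10^-4–10^-8 M). GI50, TGI and LC50 are reported as log molar concentrations for 50% net growth inhibition, total growth inhibition and 50% net cell death. Mean graph midpoints are also calculated.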
# M14 = test: Cytotoxicity against human M14 cells after 48 hrs by sulforhodamine B assay; format: functional; conditions: M14, 48 h; procedure, shortened: as §2
# SK-MEL-2 = test: Cytotoxicity against human SK-MEL-2 cells after 48 hrs by sulforhodamine B assay; format: functional; conditions: SK-MEL-2, 48 h; procedure, shortened: as §2
# OVCAR-8 = test: Cytotoxicity against human OVCAR8 cells after 48 hrs by sulforhodamine B assay; format: functional; conditions: OVCAR-8, 48 h; procedure, shortened: as §2
# BT-549 = test: Cytotoxicity against human BT549 cells after 48 hrs by sulforhodamine B assay; format: functional; conditions: BT-549, 48 h; procedure, shortened: as §2
# Tubulin (Homo sapiens) = Tubulin (Homo sapiens) (UniProt P68371+Q9H4B7+P0DPH7+P68366+Q13509+Q71U36+P04350+Q3ZCM7+P07437+P68363+Q9BQE3+Q6PEY2+Q13885+Q9BVA1+Q9BUF5); test: Inhibition of tubulin polymerization in human MCF7 cells assessed as disrupted microtubule organization at 5 uM after 48 hrs by microscopic analysis; format: cell-based
# Procedure, shortened: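 MCF-7 cells on coverslips incubated 48 h with or without compound. Fixed in 3% paraformaldehyde/0.02% glutaraldehyde, permeabilized in -20 °C methanol, blocked with 1% BSA. Stained with mouse monoclonal anti-tubulin and FITC secondary; confocal imaging to judge microtubule network integrity.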
# [1] = read-out: pLC50 (the source's name) (converted)
structure (smiles),measurement,setting,value
COc1cc(C2NC(=O)c3ccccc3N2)ccc1OCCCCCOc1c(OC)cc(C2=NOC(c3cc(OC)c(OC)c(OC)c3)C2)cc1OC (configuration not stated),LC50,A549,> 100 µM
same,GI50,A549; read-out: pGI50 (converted),0.324 µM
same,TGI,A549; read-out: pTGI,> 100 µM
same,GI50,HOP-62,19.1 µM
same,CC50,HOP-62; [1],> 100 µM
same,TGI,HOP-62; read-out: pTGI (converted),81.3 µM
same,GI50,HOP-92,60.3 µM
same,CC50,HOP-92; [1],> 100 µM
same,TGI,HOP-92; read-out: pTGI,> 100 µM
same,GI50,NCI-H322M,> 100 µM
same,CC50,NCI-H322M; [1],> 100 µM
same,TGI,NCI-H322M; read-out: pTGI,> 100 µM
same,GI50,NCI-H522,10.7 µM
same,CC50,NCI-H522; [1],93.3 µM
same,TGI,NCI-H522; read-out: pTGI (converted),31.6 µM
same,GI50,HCT-116,0.708 µM
same,CC50,HCT-116; [1],> 100 µM
same,TGI,HCT-116; read-out: pTGI (converted),40.7 µM
same,LC50,PC-3,> 100 µM
same,GI50,PC-3; read-out: pGI50 (converted),28.8 µM
same,TGI,PC-3; read-out: pTGI,> 100 µM
same,GI50,SF-268,21.4 µM
same,CC50,SF-268; [1],> 100 µM
same,TGI,SF-268; read-out: pTGI,> 100 µM
same,GI50,SF-295,0.398 µM
same,CC50,SF-295; [1],> 100 µM
same,TGI,SF-295; read-out: pTGI,> 100 µM
same,GI50,U-251,15.1 µM
same,CC50,U-251; [1],> 100 µM
same,TGI,U-251; read-out: pTGI,> 100 µM
same,GI50,M14,20.9 µM
same,CC50,M14; [1],> 100 µM
same,TGI,M14; read-out: pTGI,> 100 µM
same,GI50,SK-MEL-2,35.5 µM
same,CC50,SK-MEL-2; [1],> 100 µM
same,TGI,SK-MEL-2; read-out: pTGI,> 100 µM
same,LC50,OVCAR-8,> 100 µM
same,GI50,OVCAR-8; read-out: pGI50 (converted),24.5 µM
same,TGI,OVCAR-8; read-out: pTGI,> 100 µM
same,CC50,BT-549; [1],> 100 µM
same,TGI,BT-549; read-out: pTGI,> 100 µM
same,inhibition,Tubulin (Homo sapiens),Active
